Columns and labels:
ACHN = assay: Antiproliferative activity against human ACHN cells by SRB method; assay type: functional
Procedure, shortened: (§1)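 GI50 against human cancer cell lines is the mean of three independent experiments.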

NCI-H23 = assay: Antiproliferative activity against human NCI-H23 cells by SRB method; assay type: functional; procedure, shortened: as §1
MDA-MB-231 = assay: Antiproliferative activity against human MDA-MB-231 cells by SRB method; assay type: functional; procedure, shortened: as §1
[1] = Antiproliferative activity against human HCT15 cells by SRB method; assay type: functional; conditions: HCT-15; procedure, shortened: as §1
[2] = Antiproliferative activity against human NUGC3 cells by SRB method; assay type: functional; conditions: NUGC-3; procedure, shortened: as §1
PC-3 = assay: Antiproliferative activity against human PC3 cells by SRB method; assay type: functional; procedure, shortened: as §1
[3] = target: Nuclear factor NF-kappa-B complex (Homo sapiens, UniProt P19838+Q00653+Q04206); assay: Inhibition of NF-kappaB in human THP1 cells incubated for 2 hrs prior to LPS challenge measured after 16 hrs by SEAP assay; assay type: cell-based, THP-1
Procedure, shortened: (§2)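 Reporter cells: RAW 264.7 carrying stably integrated pNF-κB-SEAP-NPT, or THP-1 transfected with pNF-κB-SEAP. Cells were pretreated with compound for 2 h, then stimulated with LPS (1 µg/ml) for 16 h. Culture-medium aliquots were heated at 65 °C for 5 min and incubated with 4-methylumbelliferyl phosphate (500 µM) in the dark for 1 h. Fluorescence was read at ex 360/em 449 nm as RFU. IC50 is the mean of three experiments.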

[4] = Inhibition of NF-kappaB in mouse RAW264.7 cells incubated for 2 hrs prior to LPS challenge measured after 16 hrs by SEAP assay; assay type: cell-based; procedure, shortened: as §2

Chain of Nuclear factor NF-kappa-B complex (P19838 1-433 limits assumed): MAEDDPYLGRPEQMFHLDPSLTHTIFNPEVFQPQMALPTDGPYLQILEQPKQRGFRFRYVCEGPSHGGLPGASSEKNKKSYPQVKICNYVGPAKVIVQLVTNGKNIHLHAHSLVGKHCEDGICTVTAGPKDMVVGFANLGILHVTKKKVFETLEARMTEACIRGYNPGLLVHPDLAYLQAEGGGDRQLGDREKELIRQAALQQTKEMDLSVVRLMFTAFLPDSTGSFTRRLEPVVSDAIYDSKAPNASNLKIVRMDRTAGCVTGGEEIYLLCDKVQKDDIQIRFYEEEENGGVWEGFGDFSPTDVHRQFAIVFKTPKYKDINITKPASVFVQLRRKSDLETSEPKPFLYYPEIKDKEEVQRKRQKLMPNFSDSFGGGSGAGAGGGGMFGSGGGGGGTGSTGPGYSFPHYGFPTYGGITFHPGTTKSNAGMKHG
Chain of Nuclear factor NF-kappa-B complex (Q00653 1-454 limits assumed): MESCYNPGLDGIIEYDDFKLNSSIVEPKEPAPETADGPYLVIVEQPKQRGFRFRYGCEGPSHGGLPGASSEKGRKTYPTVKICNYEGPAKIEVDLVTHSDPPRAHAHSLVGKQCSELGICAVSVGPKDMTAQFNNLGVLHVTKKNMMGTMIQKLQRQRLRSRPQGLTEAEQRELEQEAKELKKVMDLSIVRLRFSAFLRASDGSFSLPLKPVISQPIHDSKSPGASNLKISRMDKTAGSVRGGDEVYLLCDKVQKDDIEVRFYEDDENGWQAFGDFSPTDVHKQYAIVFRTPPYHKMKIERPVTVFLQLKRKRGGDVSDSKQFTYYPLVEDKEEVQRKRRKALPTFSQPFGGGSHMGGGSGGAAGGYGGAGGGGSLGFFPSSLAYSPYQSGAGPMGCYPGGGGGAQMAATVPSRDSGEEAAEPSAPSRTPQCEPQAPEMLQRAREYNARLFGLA
Chain of Nuclear factor NF-kappa-B complex (Q04206 whole entry): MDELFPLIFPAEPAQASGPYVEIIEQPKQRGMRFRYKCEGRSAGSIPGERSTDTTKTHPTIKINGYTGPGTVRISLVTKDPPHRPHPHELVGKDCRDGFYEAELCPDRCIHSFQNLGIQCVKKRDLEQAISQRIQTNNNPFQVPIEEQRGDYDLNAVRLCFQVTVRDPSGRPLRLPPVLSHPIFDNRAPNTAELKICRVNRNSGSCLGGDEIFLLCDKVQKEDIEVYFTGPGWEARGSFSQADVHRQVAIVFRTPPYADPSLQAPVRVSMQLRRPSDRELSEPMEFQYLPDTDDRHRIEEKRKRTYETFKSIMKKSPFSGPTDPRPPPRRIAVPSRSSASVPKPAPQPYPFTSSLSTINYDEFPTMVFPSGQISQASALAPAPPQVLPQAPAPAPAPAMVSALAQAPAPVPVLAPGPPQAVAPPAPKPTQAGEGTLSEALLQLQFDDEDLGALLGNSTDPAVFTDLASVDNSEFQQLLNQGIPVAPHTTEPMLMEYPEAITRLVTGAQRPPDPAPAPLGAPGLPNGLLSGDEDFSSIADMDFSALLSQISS

| SMILES | GI50 (ACHN) [µM] | GI50 (NCI-H23) [µM] | GI50 (MDA-MB-231) [µM] | GI50 (PC-3) [µM] | IC50 [3] [µM] | IC50 [4] [µM] | GI50 [1] [µM] | GI50 [2] [µM] |
| --- | --- | --- | --- | --- | --- | --- | --- | --- |
| CCCCCCOc1cccc(O)c1C(=O)/C=C/c1ccc(O)cc1 | > 30 | > 30 | > 30 | > 30 | – | – | > 30 | > 30 |
| CC(C)(C)CCOc1cccc(O)c1C(=O)/C=C/c1ccc(S(N)(=O)=O)cc1 | 3.3 | 2.95 | 2.11 | 3.25 | 1.2 | – | 2.93 | 1.17 |
| COc1cccc2c1C(=O)c1c(O)c3c(c(O)c1C2=O)C[C@@](O)(C(=O)CO)C[C@@H]3O[C@H]1C[C@H](N)[C@H](O)[C@H](C)O1 [DOXORUBICIN] | – | – | – | – | – | – | – | 1 |
| CC(C)CCCOc1cccc(O)c1C(=O)/C=C/c1ccc(O)cc1 | 3.63 | 11.3 | 3.48 | 3.6 | 11 | – | 11.6 | 3.52 |
| O=C(/C=C/c1ccc(O)cc1)c1c(O)cccc1OCc1ccccc1 | > 30 | > 30 | > 30 | > 30 | – | – | > 30 | > 30 |
| O=C(/C=C/c1ccc(O)cc1)c1c(O)cccc1OCC12CC3CC(CC(C3)C1)C2 | > 30 | > 30 | > 30 | > 30 | > 30 | – | > 30 | > 30 |
| CCC(CC)COc1cccc(O)c1C(=O)/C=C/c1ccc(O)cc1 | 3.37 | 3.21 | 3.13 | 3.39 | 12 | – | 3.42 | 1.96 |
| CC(C)(C)CCOc1cccc(O)c1C(=O)/C=C/c1ccc(C(=O)O)cc1 | 8.45 | 4.77 | 11.2 | 6.5 | 2.8 | – | 2.17 | 5.44 |
| COc1cccc(OCCC(C)(C)C)c1C(=O)/C=C/c1ccc(O)cc1 | > 30 | > 30 | > 30 | > 30 | > 30 | – | > 30 | > 30 |
| CC(C)(C)CCOc1cccc(O)c1C(=O)CCc1ccc(O)cc1 | > 30 | > 30 | > 30 | > 30 | > 30 | – | > 30 | > 30 |

Continued, in another order:

| GI50 (ACHN) [µM] | GI50 (NCI-H23) [µM] | GI50 (MDA-MB-231) [µM] | GI50 (PC-3) [µM] | IC50 [3] [µM] | IC50 [4] [µM] | SMILES | GI50 [1] [µM] | GI50 [2] [µM] |
| --- | --- | --- | --- | --- | --- | --- | --- | --- |
| 3.4 | 3.37 | 3.34 | 3.48 | 18 | – | O=C(/C=C/c1ccc(O)cc1)c1c(O)cccc1OCCC1CCCC1 | 3.31 | 3.2 |
| 3.51 | 3.16 | 3.41 | 3.04 | 13 | – | O=C(/C=C/c1ccc(O)cc1)c1c(O)cccc1OCC1CCCC1 | 3.41 | 2.14 |
| > 30 | > 30 | > 30 | > 30 | > 30 | – | O=C(/C=C/c1ccc(O)cc1)c1c(O)cccc1OCCC1CCCCC1 | > 30 | > 30 |
| 3.29 | 3.22 | 3.52 | 2.97 | 8 | – | CC(C)COc1cccc(O)c1C(=O)/C=C/c1ccc(O)cc1 | 2.6 | 2.98 |
| > 30 | > 30 | > 30 | > 30 | > 30 | – | CCCCOc1cccc(O)c1C(=O)/C=C/c1ccc(O)cc1 | > 30 | > 30 |
| > 30 | > 30 | > 30 | > 30 | – | – | O=C(/C=C/c1ccc(O)cc1)c1c(O)cccc1OCC1CCCCC1 | > 30 | > 30 |
| 3.14 | 3.13 | 2.38 | 3.22 | 3 | – | CC(C)(C)CCOc1cccc(O)c1C(=O)/C=C/c1ccc(O)cc1 | 3.43 | 3.3 |
| 11.3 | 12.1 | 10.3 | 11.5 | – | 10 | CC(C)CCOc1cccc(O)c1C(=O)/C=C/c1ccc(O)cc1 | 10.6 | 12.4 |
| > 30 | > 30 | > 30 | > 30 | > 30 | – | CC(C)=CCOc1cccc(O)c1C(=O)/C=C/c1ccc(O)cc1 | > 30 | > 30 |

From ChEMBL document CHEMBL3286164, “Anti-proliferative effect of chalcone derivatives through inactivation of NF-κB in human cancer cells” (Bioorg Med Chem, 2014)
